# Test results published in ChEMBL document CHEMBL1146375, “Synthetic studies on novel benzimidazolopeptides with antimicrobial, cytotoxic and anthelmintic potential” (2007).
# Tests used:
# Candida albicans [1] = experiment: Antifungal activity against Candida albicans MUCC 29 after 48 hrs by disc diffusion method; type: functional
# Summary of the method: (§1)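 Agar well diffusion on plates inoculated with spore suspension in normal saline from cultures on Sabouraud's broth. Wells punched and loaded with test samples or griseofulvin at 10 mg mL^-1, with DMSO as negative control. Incubated 48 h at 37 °C.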
# Pseudomonas aeruginosa [2] = experiment: Antibacterial activity against Pseudomonas aeruginosa NCIM 2034 after 18 hrs by disc diffusion method; type: functional
# Summary of the method: (§2)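 Modified Kirby-Bauer disc diffusion. Plates inoculated with spore suspension (about 6 × 10⁴ spores mL^-1). Sterile 6 mm paper discs carried test samples at 10 mg mL^-1; ciprofloxacin disc as reference, DMF disc as negative control. Plates held 18 h at 37 °C. Inhibition zone diameters (mm) averaged over triplicate sets.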
# [3] = Anthelmintic activity against Megascoplex konkanensis ICARBC 211 assessed as mean paralyzing time; type: functional
# Summary of the method: (§3)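 Earthworms exposed to test suspensions at 2 mg mL^-1 (0.2% w/v), made by triturating compound with Tween 80 (0.5%) and distilled water, then mechanically stirred 30 min. Mebendazole suspension prepared alike as reference. Paralysis and death times recorded; death confirmed by no movement in 50 °C water. Means from triplicate sets.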
# Trichophyton benhamiae [4] = experiment: Antifungal activity against Trichophyton mentagrophytes MUCC 665 after 48 hrs by disc diffusion method; type: functional, Arthroderma benhamiae; summary of the method: as §1
# Pseudomonas aeruginosa [5] = experiment: Antibacterial activity against Pseudomonas aeruginosa NCIM 2034 after 18 hrs by tube dilution method; type: functional; details: NCIM 2034, 18 h
# Summary of the method: (§4)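 Tube dilution MIC. Stock diluted in sterile broth to seven concentrations from 200 to 3.1 […]. Each tube inoculated with one loopful of test bacterium and incubated 18 h at 37 °C. MIC read from presence or absence of growth.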
# Microsporum audouinii [6] = experiment: Antifungal activity against Microsporum audouinii MUCC 545 after 48 hrs by tube dilution method; type: functional
# Summary of the method: (§5)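 Tube dilution MIC as for bacteria (seven concentrations, 200–3.1 […]), with DMSO in place of DMF. Tubes inoculated with fungal culture and incubated 48 h at 37 °C. MIC read from presence or absence of growth.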
# Escherichia coli [7] = experiment: Antibacterial activity against Escherichia coli NCIM 2065 after 18 hrs by disc diffusion method; type: functional; summary of the method: as §2
# Staphylococcus aureus [8] = experiment: Antibacterial activity against Staphylococcus aureus NCIM 2079 after 18 hrs by tube dilution method; type: functional; details: NCIM 2079, 18 h; summary of the method: as §4
# Aspergillus niger = experiment: Antifungal activity against Aspergillus niger MUCC 177 after 48 hrs by disc diffusion method; type: functional; summary of the method: as §1
# Microsporum audouinii [9] = experiment: Antifungal activity against Microsporum audouinii MUCC 545 after 48 hrs by disc diffusion method; type: functional; summary of the method: as §1
# Bacillus subtilis [10] = experiment: Antibacterial activity against Bacillus subtilis NCIM 2063 after 18 hrs by disc diffusion method; type: functional; summary of the method: as §2
# Pontoscolex corethrurus [11] = experiment: Anthelmintic activity against Pontoscolex corethrurus ICARBC 408 assessed as mean death time; type: functional
# Summary of the method: (§6)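 Earthworms exposed to test suspensions at 2 mg mL−1, prepared by triturating compound with Tween 80 (0.5%) and distilled water, stirring 30 min, then diluting to 0.2% w/v. Mebendazole suspension was made the same way. Death was confirmed by moving worms into 50 °C warm water and looking for movement. Mean death time (min) taken from triplicate sets.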
# Staphylococcus aureus [12] = experiment: Antibacterial activity against Staphylococcus aureus NCIM 2079 after 18 hrs by disc diffusion method; type: functional; summary of the method: as §2
# Eudrilus [13] = experiment: Anthelmintic activity against Eudrilus sp. assessed as mean paralyzing time; type: functional; summary of the method: as §3
# Trichophyton benhamiae [14] = experiment: Antifungal activity against Trichophyton mentagrophytes MUCC 665 after 48 hrs by tube dilution method; type: functional, Arthroderma benhamiae; summary of the method: as §5
# Candida albicans [15] = experiment: Antifungal activity against Candida albicans MUCC 29 after 48 hrs by tube dilution method; type: functional; summary of the method: as §5
# Escherichia coli [16] = experiment: Antibacterial activity against Escherichia coli NCIM 2065 after 18 hrs by tube dilution method; type: functional; details: NCIM 2065, 18 h
# [17] = Anthelmintic activity against Megascoplex konkanensis ICARBC 211 assessed as mean death time; type: functional; summary of the method: as §3
# Eudrilus [18] = experiment: Anthelmintic activity against Eudrilus sp. assessed as mean death time; type: functional; summary of the method: as §6
# Bacillus subtilis [19] = experiment: Antibacterial activity against Bacillus subtilis NCIM 2063 after 18 hrs by tube dilution method; type: functional; details: NCIM 2063, 18 h; summary of the method: as §4
# Pontoscolex corethrurus [20] = experiment: Anthelmintic activity against Pontoscolex corethrurus ICARBC 408 assessed as mean paralyzing time; type: functional; summary of the method: as §3
SMILES,inhibition zone (IZ) (Candida albicans [1]) [mm],inhibition zone (IZ) (Pseudomonas aeruginosa [2]) [mm],TIME [3] [h],inhibition zone (IZ) (Trichophyton benhamiae [4]) [mm],MIC (Pseudomonas aeruginosa [5]) [µg/mL],MIC (Microsporum audouinii [6]) [µg/mL],inhibition zone (IZ) (Escherichia coli [7]) [mm],MIC (Staphylococcus aureus [8]) [µg/mL],inhibition zone (IZ) (Aspergillus niger) [mm],inhibition zone (IZ) (Microsporum audouinii [9]) [mm],inhibition zone (IZ) (Bacillus subtilis [10]) [mm],Time (Pontoscolex corethrurus [11]) [min],inhibition zone (IZ) (Staphylococcus aureus [12]) [mm],Time (Eudrilus [13]) [min],MIC (Trichophyton benhamiae [14]) [µg/mL],MIC (Candida albicans [15]) [µg/mL],MIC (Escherichia coli [16]) [µg/mL],TIME [17] [h],Time (Eudrilus [18]) [min],MIC (Bacillus subtilis [19]) [µg/mL],other results
Cc1cc2nc(-c3c(I)cc(C(=O)N[C@@H](C)C(=O)N[C@@H](Cc4ccc(O)cc4)C(=O)NCC(=O)O)cc3I)[nH]c2cc1C,16,23,0.454,15,6,12.5,18,12.5,15,9,16,47.45,13,26.25,12.5,6,12.5,0.676,45.22,6,Time (Pontoscolex corethrurus [20]): 35.42 min
COC(=O)[C@@H]1CCCN1C(=O)[C@@H](NC(=O)[C@H](Cc1ccccc1)NC(=O)c1cc(I)c(-c2nc3cc(C)c(C)cc3[nH]2)c(I)c1)C(C)C,16,22,0.454,12,12.5,12.5,16,25,14,10,16,50.22,12,29.24,6,6,25,0.672,45.34,6,Time (Pontoscolex corethrurus [20]): 33.64 min
COC(=O)[C@H](C)NC(=O)[C@@H]1CCCN1C(=O)c1cc(-c2nc3ccc([N+](=O)[O-])cc3[nH]2)ccc1O,22,28,0.438,17,6,6,18,25,16,12,13,43.76,9,27.23,6,6,12.5,0.587,35.82,12.5,Time (Pontoscolex corethrurus [20]): 31.98 min
COC(=O)[C@H](Cc1ccc(O)cc1)NC(=O)[C@H](C)NC(=O)[C@H](Cc1c[nH]c2ccccc12)NC(=O)c1cc(-c2nc3cc(C)c(C)cc3[nH]2)ccc1O,17,21,0.228,14,6,12.5,16,12.5,16,11,13,29.34,10,13.41,6,6,12.5,0.379,24.07,12.5,Time (Pontoscolex corethrurus [20]): 17.6 min
COC(=O)CNC(=O)[C@H](CC(C)C)NC(=O)c1ccc(-c2nc3cc(C)c(C)cc3[nH]2)cc1,18,20,0.472,12,6,25,14,12.5,16,10,10,49.4,9,29.73,6,6,12.5,0.69,42.54,6,Time (Pontoscolex corethrurus [20]): 37.17 min
